# Rows were chosen to be rich in hits. Some 1.9% of all compounds tested hit in one or more screens of this group.
# bCat nuc transl – modulators of beta-catenin nuclear translocation, primary screen, imaging, HeLa cells, immunofluorescence, high-content; AID 1665, 2009; nuclear translocation activity, % at 5 µM; 190,000 tested, 0.3% active;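 active = nuclear translocation activity above 50% at 5 µM, with a well cell count of 50 or more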;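 also: per-cell ratio of nuclear to cytoplasmic median beta-catenin stain intensity; plate controls were DMSO negative control for no effect and GSK-3 inhibitor IX positive control for full effect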
#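 test system = HeLa cells, endogenous beta-catenin | dosing = single 5 µM dose plus 0.02–20 µM confirmation series | times = compound treatment 24 h, 37°C, 5% CO2 | technique = beta-catenin immunofluorescence imaging with DAPI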
# MT stabilize HCS – microtubule stabilizers in HeLa cells, primary screen, imaging, high-content imaging; 200,000 tested, 0.83% active; HeLa tubulin immunostaining HCS, 24 h; share of cells brighter than vehicle mean+2SD; % tubulin-high responders, % at 10 µM;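 active = plate Z-score above 3 for both tubulin-high and condensed-nucleus cell shares, with cell loss under 80%, at 10 µM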;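 also: anti alpha tubulin signal scored within the nucleus-defined area of each cell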
# ROMK mod – ROMK potassium channel modulators, primary screen, cell-based, thallium flux, MLSMR library | Tet-inducible ROMK, thallium flux fluorescence; actives lie on both sides | ATP-sensitive inward rectifier potassium channel 1 (Homo sapiens), P48048 | B-score at 10 µM | 130,000 tested, 2% active;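 active = signal ratio slope over the read window, or its plate-corrected B-score, at least 3 SD from the plate mean, either direction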;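 also: B-score of the F/F0 ratio slope over 7 to 12 s after thallium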
# Target sequence (P48048 whole entry, looked up): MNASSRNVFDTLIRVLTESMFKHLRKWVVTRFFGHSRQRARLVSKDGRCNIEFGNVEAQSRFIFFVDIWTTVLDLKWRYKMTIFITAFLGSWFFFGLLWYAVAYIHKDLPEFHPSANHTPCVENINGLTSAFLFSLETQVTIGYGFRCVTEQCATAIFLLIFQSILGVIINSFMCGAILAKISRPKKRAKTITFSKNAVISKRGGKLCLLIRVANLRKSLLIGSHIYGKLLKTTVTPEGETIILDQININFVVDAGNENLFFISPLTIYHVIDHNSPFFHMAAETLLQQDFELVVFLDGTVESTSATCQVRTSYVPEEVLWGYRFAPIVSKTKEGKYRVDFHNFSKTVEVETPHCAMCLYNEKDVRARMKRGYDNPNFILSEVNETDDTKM
# ROMK hit retest – ROMK channel modulator hit retest, confirmation, cell-based, thallium flux, duplicate, resupplied hits; shares compounds with ROMK mod; fluorescence ratio; stronger effect = lower value; normalized thallium flux (F/F0 slope) at 10 µM; 3,000 tested, 54% active; AID 1917, 2009;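 active = Flux at 10 µM at least 3 SD below or above vehicle control mean in one or both replicates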
# The depositor's hits bear a star; ? = inconclusive; / = no result shown.
SMILES,bCat nuc transl,MT stabilize HCS,ROMK mod,ROMK hit retest
CC(=O)Cc1nsc(NC(=O)c2ccc(-c3cccc(Cl)c3)o2)n1,-1,14*,4.3*,0.082
NC(=O)CC[C@H](NC(=O)OCc1ccccc1)C(=O)OCc1ccc(Cl)cc1,/,1,-0.69,/
Cn1c(=O)c2c(nc(Br)n2C/C=N/NC(N)=S)n(C)c1=O,-3,/,/,/
COc1cc2c(cc1OC)C(c1ccccc1)CC2=O (configuration not stated),2,/,-0.12,/
COc1ccc(C(=O)NCC(=O)N/N=C(C)\C=C\c2ccccc2)cc1OC,-2,4,0.78,/
OCCC1CN(Cc2nc(-c3ccc(F)cc3)cs2)CCN1CCc1ccccc1 (configuration not stated),4,3,-3.9*,0.054*
CCc1nc(NCc2ccco2)c2oc3ccccc3c2n1,-1,2,/,/
NC(=O)c1cc(C(=O)c2ccccc2Cl)c[nH]1,-4,5,0.37,/
O=C(CCc1ccc(S(=O)(=O)N2CCOCC2)cc1)N/N=C/c1ccc(O)c(O)c1O,/,2,-0.14,/
COC(=O)N/N=C/c1cn(Cc2ccc(F)cc2)c2ccccc12,0,/,/,/
O=C(C1CCC1)N1CCN(Cc2ccccc2)CC1,-3,5,/,/
CC1(C)Cc2c(C#N)c(SCC(=O)c3ccccc3)nc(N3CCOCC3)c2CO1,-3,5,-3.9*,0.053*
COc1ccc(/C=C/C(=O)NC(=S)NCc2ccccc2)cc1OC,-2,/,-0.54,/
COc1ccc(-n2c(C)c([N+](=O)[O-])c3ccc(O)c(CN4CCCCC4)c32)cc1,/,3,-0.76,/
O=S(=O)(NC1CCCC1)c1ccc(S(=O)(=O)N(Cc2cccs2)CC2CCCO2)cc1 (configuration not stated),-1,5,-3.1*,0.073
COc1ccc(/C=C/C(=O)Nc2ccccc2C)cc1S(=O)(=O)N1CCOCC1,1,/,/,/
O=C(C[n+]1cc(-c2ccccc2)n2c1CCC2)Nc1nc(-c2ccccc2)cs1,-2,4,-1.4,/
COC(=O)/C=c1/s/c(=C(/C#N)C(=O)N2CCOCC2)n(-c2ccccc2)c1=O,-4,1,-1.1,/
COc1c(C)cc(C(=O)C2CCCN(C(=O)c3snnc3C)C2)cc1C (configuration not stated),0,2,0.41,/
COC(=O)c1c(C)nn(-c2ccc(F)c(Cl)c2)c1-c1cc(C)on1,-4,/,/,/
COc1ccc(Nc2nnc(SCC(=O)/C=C3/N(C)c4ccccc4C3(C)C)s2)cc1,/,1,-0.49,/
COc1ccc(C(CCNCc2ccc(F)cc2)c2ccc(F)cc2)cc1 (configuration not stated),-1,4,-3.1,/
COC(=O)c1cccnc1NC(=S)NNC(=O)c1ccccc1,/,4,2.2*,0.074
CCc1ccc(C(=O)NCc2cnn(C)c2)s1,-8,5,-0.33,/
Cc1ccc(NC(=O)c2ccccc2NS(=O)(=O)c2ccc(F)cc2)cc1S(=O)(=O)N1CCCCC1,-5,3,1.1,/
SMILES,bCat nuc transl,MT stabilize HCS,ROMK mod,ROMK hit retest
CN(C)c1ccc2c(c1)OC(N)=C(C#N)C2c1cccc(F)c1 (configuration not stated),99*,8,/,0.064*
CCC[N+](CC#Cc1ccccc1)(CCC)CC(=O)OC,-1,2,0.26,/
CN1CCS/C1=C/C=C1\SC(=S)N(CC(=O)O)C1=O,2,3,/,/
Cc1c(Cl)cccc1NC(=O)CSC(N)=O,-1,3,-2.6*,0.075
CCOC(=O)c1c2ccc(OCC(=O)NN)cc2n2ccccc12,-1,2,-2.8*,0.055*
COc1ccccc1-c1cc(C(=O)N/N=C\c2cnn(C)c2C)c2ccccc2n1,0,2,-0.65,/
COc1ccccc1OCCn1c(C(C)O)nc2ccccc21 (configuration not stated),-3,3,-4.9*,0.066*
CC1(C(=O)OCc2cc(=O)n3cc(Br)ccc3n2)CC1(Cl)Cl (configuration not stated),-3,2,/,/
O=[N+]([O-])c1ccccc1OCCCNCc1ccccc1,0,3,0.61,/
COc1cccc(/C=N/n2c(SC)nnc2-c2ccccc2)c1O,90*,27,3.6*,0.081
CNC(=O)c1nn(-c2ccc(Cl)cc2)ccc1=O,4,1,/,/
COc1cc(/C=C2/C(=O)CNC2=O)ccc1O,-3,4,-2.9*,0.061*
Nc1nn(-c2ccccc2)c(N)c1N=Nc1ccccc1,89*,22*,3.1*,0.086
Cc1ccc(C)c2c1[nH]c1ccc([N+](=O)[O-])cc12,9,2,-0.31,/
O=C(COc1ccccc1-c1ccccc1)N/N=C/c1ccncc1,1,3,-0.57,/
COc1ccc(-c2nnc(SCc3ccccc3F)o2)cc1OC,-1,3,-0.13,/
O=C(NCC(c1cccs1)N1CCOCC1)c1cc([N+](=O)[O-])ccc1Cl (configuration not stated),-2,3,0.51,/
C=CCOC(=O)C1=C(C)OC(N)=C(C#N)C1c1ccc2c(c1)OCO2 (configuration not stated),-1,5,-3.2*,0.085*
O=c1cc(-c2cccc(F)c2)[nH]c2ccccc12,/,9,3.7,/
CC(C)NC(=O)C1(O)c2ccccc2NC(=O)N1c1ccc(Cl)c(Cl)c1 (configuration not stated),-1,5,/,?
Cc1ccc(N2CC(C(=O)NCC3CCCO3)CC2=O)cc1Cl (configuration not stated),-7,4,/,/
CCc1cccc(NC(=O)c2cc(OC)c(OC)c(OC)c2)c1,-4,2,1.3*,0.077
CC(=O)NCc1ccc(C(=O)CCl)cc1,0,5,-2*,0.058*
Nc1c(C(=O)O)sc2nc3c(cc12)CCCC3,0,/,1.1,/
Cc1ccc(Oc2ccc(-c3nnc(-c4ccccc4)o3)cc2[N+](=O)[O-])cc1C,1,1,/,/
SMILES,bCat nuc transl,MT stabilize HCS,ROMK mod,ROMK hit retest
Cc1cc(C2=NNC(=NC3CC3)SC2)c(C)n1Cc1ccco1,36,5,/,/
CC(C)CC(=O)Nc1ccccc1N1CCCC1,-3,3,-6*,0.073
CN(C(=O)c1cccs1)c1ccc(OCC(=O)Nc2ccc(C(=O)O)cc2)cc1,0,/,/,/
O=C1c2ccccc2C(Nc2ccc3c(c2)OCCO3)N1Cc1ccccc1 (configuration not stated),/,1,/,0.078
Cc1cc(C)cc(NS(=O)(=O)c2cnc(Cl)c(Cl)c2)c1,-4,3,-1.1,/
CCCCCCCn1c(=N)n(CC(=O)c2ccco2)c2ccccc21,-2,1,-5.3*,0.053*
CCN1C(=O)C(CC(=O)Nc2c(C)cccc2C)Nc2cc(S(=O)(=O)N(C)C)ccc21 (configuration not stated),-2,7,1.1,/
CC1CCN(c2nc(Cl)nc(Nc3ccc([N+](=O)[O-])cc3)n2)CC1,1,3,-1.6,/
NC(=O)C(c1ccc(Cl)cc1)c1ccc(Sc2ccc(Cl)cc2)nn1 (configuration not stated),/,2,-0.26,/
COc1ccc(OC)c(Nc2ncnc3sc(-c4ccccc4)cc23)c1,4,5,/,/
